Assay results as given in ChEMBL document CHEMBL3124807 (Eur J Med Chem, 2014).

Legend:
[1] = test system: Rattus norvegicus; assay: Antiinflammatory activity in Wistar albino rat assessed as inhibition of formalin-induced paw edema at 50 mg/kg, po administered 1 hr prior to formalin challenge measured after 3 hrs relative to control; format: functional
In short: (§1)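 Adult male Wistar albino rats (120–150 g), five per group. Dosed orally at 50 mg/kg in 10% aqueous DMSO (v/v) 1 h before 0.1 ml of 2.5% formalin was injected subcutaneously into the right hind paw; vehicle-only control group. Paw thickness was measured by Vernier caliper at 0 h and at 30 min, 1, 2 and 3 h. Edema inhibition % = (Vc − Vt)/Vc × 100; means of five ± S.E.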

[2] = test system: Rattus norvegicus; assay: Antiinflammatory activity in Wistar albino rat assessed as inhibition of formalin-induced paw edema at 50 mg/kg, po administered 1 hr prior to formalin challenge measured after 30 mins relative to control; format: functional; in short: as §1
[3] = test system: Rattus norvegicus; assay: Antiinflammatory activity in Wistar albino rat assessed as inhibition of formalin-induced paw edema at 50 mg/kg, po administered 1 hr prior to formalin challenge measured after 1 hr relative to control; format: functional; in short: as §1
[4] = test system: Rattus norvegicus; assay: Ulcerogenic effect in fasted Wistar albino rat at 50 mg/kg, po measured 2 hrs post last dose; format: toxicity, organism-based; parameters: dose 50 mg/kg, route oral; details: in vivo
In short: (§2)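 Adult male Wistar albino rats (120–150 g), five per group, fasted 18 h before dosing. Oral doses were given for three successive days (test compounds 50 mg/kg, ibuprofen 25 mg/kg; control 10% aqueous DMSO), with feeding 2 h after dosing. Stomachs were removed 2 h after the last dose, opened along the greater curvature, rinsed with 0.9% NaCl and examined under a 10× lens. Ulcer index followed Robert's method (incidence/10, mean ulcer number, severity score).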

[5] = test system: Rattus norvegicus; assay: Antiinflammatory activity in Wistar albino rat assessed as inhibition of formalin-induced paw edema at 50 mg/kg, po administered 1 hr prior to formalin challenge measured after 2 hrs relative to control; format: functional; in short: as §1
[6] = molecular target: T1, Prostaglandin G/H synthase 2 (Homo sapiens, UniProt P35354); assay: Inhibition of human recombinant COX2 using arachidonic acid as substrate incubated for 10 mins prior to substrate addition measured after 2 mins by enzyme immunoassay
T1 sequence (P35354 whole entry): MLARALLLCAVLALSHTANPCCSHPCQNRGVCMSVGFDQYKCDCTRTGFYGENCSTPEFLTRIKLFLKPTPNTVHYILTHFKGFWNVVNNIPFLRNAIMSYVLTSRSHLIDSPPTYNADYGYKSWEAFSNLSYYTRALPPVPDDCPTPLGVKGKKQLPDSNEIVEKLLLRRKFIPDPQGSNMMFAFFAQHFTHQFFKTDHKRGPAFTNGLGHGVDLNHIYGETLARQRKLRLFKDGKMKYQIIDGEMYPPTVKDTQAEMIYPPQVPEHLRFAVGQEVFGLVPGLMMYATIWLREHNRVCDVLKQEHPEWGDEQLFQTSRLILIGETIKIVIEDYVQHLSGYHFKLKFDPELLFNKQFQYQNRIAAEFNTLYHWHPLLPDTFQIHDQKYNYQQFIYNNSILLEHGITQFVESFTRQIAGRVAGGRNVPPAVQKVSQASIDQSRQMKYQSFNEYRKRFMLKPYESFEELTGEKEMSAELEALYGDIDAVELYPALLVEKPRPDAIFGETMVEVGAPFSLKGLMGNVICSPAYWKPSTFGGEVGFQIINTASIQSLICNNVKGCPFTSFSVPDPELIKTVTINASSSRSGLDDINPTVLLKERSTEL

[7] = molecular target: T2, Prostaglandin G/H synthase 1 (Ovis aries, UniProt P05979); assay: Inhibition of ovine COX1 using arachidonic acid as substrate incubated for 10 mins prior to substrate addition measured after 2 mins by enzyme immunoassay
T2 sequence (P05979 whole entry): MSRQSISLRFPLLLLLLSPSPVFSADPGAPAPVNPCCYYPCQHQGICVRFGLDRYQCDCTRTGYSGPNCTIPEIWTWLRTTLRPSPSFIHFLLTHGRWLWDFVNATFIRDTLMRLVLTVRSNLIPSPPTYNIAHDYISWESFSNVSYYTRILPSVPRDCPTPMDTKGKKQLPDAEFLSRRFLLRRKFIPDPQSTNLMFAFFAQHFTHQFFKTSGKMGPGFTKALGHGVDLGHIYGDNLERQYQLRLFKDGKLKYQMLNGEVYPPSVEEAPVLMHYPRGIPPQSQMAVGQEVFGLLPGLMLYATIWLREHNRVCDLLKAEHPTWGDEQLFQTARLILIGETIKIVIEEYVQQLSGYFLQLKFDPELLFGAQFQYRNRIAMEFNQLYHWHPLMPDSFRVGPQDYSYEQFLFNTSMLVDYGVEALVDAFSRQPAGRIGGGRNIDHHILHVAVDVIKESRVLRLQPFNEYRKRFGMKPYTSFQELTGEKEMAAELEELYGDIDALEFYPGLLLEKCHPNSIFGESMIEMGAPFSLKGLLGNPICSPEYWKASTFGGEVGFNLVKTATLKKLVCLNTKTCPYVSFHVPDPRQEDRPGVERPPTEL
In short: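 Ovine COX-1 in 0.1 M Tris-HCl pH 8.0 with 5 mM EDTA, 2 mM phenol and heme. Test concentrations were 0, 0.01, 0.1, 1, 10 and 50 (final volume 1 ml). Preincubated 10 min at 37 °C, then arachidonic acid (100) was added and the reaction was stopped with 1 M HCl after 2 min. PGF2α (from SnCl2 reduction of PGH2) was quantified by competitive EIA at 410 nm. IC50 was taken from the concentration–inhibition curve, duplicates.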

[8] = Selectivity index, ratio of IC50 for ovine COX1 to IC50 for human recombinant COX2
In short: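 IC50 (COX-1)/IC50 (COX-2). Both IC50 values come from the EIA described above, run with ovine COX-1 or human recombinant COX-2 under the same buffer, preincubation, arachidonic acid and duplicate conditions.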

[9] = test system: Rattus norvegicus; assay: Ulcerogenic effect in fasted Wistar albino rat at 25 mg/kg, po measured 2 hrs post last dose; format: toxicity, organism-based; parameters: dose 25 mg/kg, route oral; details: in vivo; in short: as §2
[10] = test system: Rattus norvegicus; assay: Ulcerogenic effect in fasted Wistar albino rat assessed as reduction in ulcerogenic potential at 50 mg/kg, po measured 2 hrs post last dose relative to celecoxib; format: toxicity, organism-based; parameters: dose 50 mg/kg, route oral; scale not given: the % may be the effect or the level left; details: in vivo

Cc1ccc(-c2cc(C(F)(F)F)nn2-c2ccc(S(N)(=O)=O)cc2)cc1 [CELECOXIB]
inhibition in vivo at 50 mg/kg [1]: 100%
inhibition in vivo at 50 mg/kg [2]: 94.4%
inhibition in vivo at 50 mg/kg [3]: 100%
UI [4]: 16.12
inhibition in vivo at 50 mg/kg [5]: 100%

COc1c(-c2cc(C(F)(F)F)nn2-c2ccc(S(N)(=O)=O)cc2)c(O)cc2occc12
IC50 [6]: 7 µM
IC50 [7]: > 50 µM
Ratio IC50 [8]: > 7.14

CC(C)Cc1ccc(C(C)C(=O)O)cc1 (centres undefined) [IBUPROFEN]
UI [9]: 22.32

COc1c(-c2cc(-c3cccnc3)nn2-c2ccc(S(N)(=O)=O)cc2)c(O)c(OC)c2occc12
Activity [10]: 40%
IC50 [6]: 0.36 µM
IC50 [7]: > 50 µM
inhibition in vivo at 50 mg/kg [1]: 100%
Ratio IC50 [8]: > 139
inhibition in vivo at 50 mg/kg [2]: 90.7%
inhibition in vivo at 50 mg/kg [3]: 96.5%
UI [4]: 10.5
inhibition in vivo at 50 mg/kg [5]: 100%

COc1cc2occc2c(OC)c1-c1cc(-c2ccccc2)n(-c2ccc(S(N)(=O)=O)cc2)n1
IC50 [6]: 35 µM
IC50 [7]: > 50 µM
Ratio IC50 [8]: > 1.43

COc1c(-c2cc(C)nn2-c2ccc(S(N)(=O)=O)cc2)c(O)cc2occc12
IC50 [6]: 7.5 µM
IC50 [7]: > 50 µM
Ratio IC50 [8]: > 6.67

COc1c(-c2cc(-c3cccnc3)nn2-c2ccc(S(N)(=O)=O)cc2)c(O)cc2occc12
IC50 [6]: 0.4 µM
IC50 [7]: > 50 µM
inhibition in vivo at 50 mg/kg [1]: 100%
Ratio IC50 [8]: > 125
inhibition in vivo at 50 mg/kg [2]: 90.1%
inhibition in vivo at 50 mg/kg [3]: 96.2%
UI [4]: 13.82
inhibition in vivo at 50 mg/kg [5]: 100%

COc1cc2occc2c(OC)c1-c1cc(-c2ccc(F)cc2)n(-c2ccc(S(N)(=O)=O)cc2)n1
IC50 [6]: 0.46 µM
IC50 [7]: > 50 µM
inhibition in vivo at 50 mg/kg [1]: 83.6%
Ratio IC50 [8]: > 109
inhibition in vivo at 50 mg/kg [2]: 79.6%
inhibition in vivo at 50 mg/kg [3]: 82.5%
UI [4]: 11.75
inhibition in vivo at 50 mg/kg [5]: 82.8%

COc1cc2occc2c(OC)c1-c1cc(-c2ccc(C(F)(F)F)cc2)n(-c2ccc(S(N)(=O)=O)cc2)n1
IC50 [6]: 0.34 µM
IC50 [7]: > 50 µM
inhibition in vivo at 50 mg/kg [1]: 91.8%
Ratio IC50 [8]: > 147
inhibition in vivo at 50 mg/kg [2]: 66.7%
inhibition in vivo at 50 mg/kg [3]: 77.2%
UI [4]: 10.5
inhibition in vivo at 50 mg/kg [5]: 94.8%

COc1c(-c2cc(C(F)(F)F)nn2-c2ccc(S(N)(=O)=O)cc2)c(O)c(OC)c2occc12
IC50 [6]: 0.52 µM
IC50 [7]: > 50 µM
inhibition in vivo at 50 mg/kg [1]: 91.8%
Ratio IC50 [8]: > 96.2
inhibition in vivo at 50 mg/kg [2]: 72.2%
inhibition in vivo at 50 mg/kg [3]: 79%
UI [4]: 11.56
inhibition in vivo at 50 mg/kg [5]: 87.9%

COc1cc2occc2c(OC)c1-c1cc(-c2ccc(Cl)cc2)n(-c2ccc(S(N)(=O)=O)cc2)n1
IC50 [6]: 26 µM
IC50 [7]: > 50 µM
Ratio IC50 [8]: > 1.93
